According to ChEMBL document CHEMBL5104186, “Structure-Activity Relationship and Neuroprotective Activity of 1,5-Dihydro-2H-naphtho[1,2-b][1,4]diazepine-2,4(3H)-diones as P2X4 Receptor Antagonists” (J Med Chem, 2022):
Active and inactive are the calls of the source. The rule behind the calls is not given here.

How the values were obtained:
[1] = molecular target: D(3) dopamine receptor (Homo sapiens, UniProt P35462); assay: Binding affinity to human D3 dopamine receptor
Method in brief: (§1)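 Off-target radioligand binding was run by the NIMH Psychoactive Drug Screening Program across 45 receptors, channels and transporters. Ki in nM, given as mean ± SEM.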

[2] = molecular target: T1, 5-hydroxytryptamine receptor 2C (Homo sapiens, UniProt P28335); assay: Binding affinity to human 5HT2C serotonin receptor; method in brief: as §1
T1 sequence (P28335 whole entry): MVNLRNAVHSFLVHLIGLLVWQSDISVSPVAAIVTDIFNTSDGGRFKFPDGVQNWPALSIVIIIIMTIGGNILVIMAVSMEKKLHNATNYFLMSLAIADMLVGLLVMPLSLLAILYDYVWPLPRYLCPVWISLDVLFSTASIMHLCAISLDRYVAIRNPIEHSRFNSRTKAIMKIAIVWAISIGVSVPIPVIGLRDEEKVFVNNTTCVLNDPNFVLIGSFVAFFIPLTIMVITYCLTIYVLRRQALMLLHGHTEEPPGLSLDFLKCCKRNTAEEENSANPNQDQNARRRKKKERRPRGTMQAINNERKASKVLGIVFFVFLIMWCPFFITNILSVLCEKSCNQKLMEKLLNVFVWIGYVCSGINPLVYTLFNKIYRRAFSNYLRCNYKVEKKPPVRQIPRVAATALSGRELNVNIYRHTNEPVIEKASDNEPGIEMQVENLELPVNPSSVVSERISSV

[3] = system: Mus musculus; assay: Neuroprotective activity in Wild type C57B/6 mouse model of middle cerebral artery occlusion assessed as reduction in hemispheric infract size at 0.5 to 3 mg/kg/day administered for 3 days; format: functional, organism-based; conditions: dose 0.5-3 mg/kg/day, time 3.0 day
Method in brief: (§2)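 C57B/6 mice (8–12-week-old males; 12–13-month-old mice in one study) underwent MCAO (filament, laser Doppler confirmation, 37 °C). At reperfusion a subcutaneous Alzet pump was implanted, giving 0.5–3.0 or 5.0 mg/kg/day for 3 days; vehicle was PBS. At day 3, TTC-stained coronal sections were scored blind, with edema-corrected (Swanson) infarct volume as % of contralateral. Mean ± S.D.; n = 5–6.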

[4] = system: Mus musculus; assay: Neuroprotective activity in Wild type C57B/6 mouse model of middle cerebral artery occlusion assessed as reduction in cortical infract volume at […] administered for 3 days; format: functional, organism-based; conditions: time 3.0 day
[5] = system: Mus musculus; assay: Neuroprotective activity in Wild type C57B/6 mouse model of middle cerebral artery occlusion assessed as reduction in infract damage at […] administered for 3 days by TTC staining based assay; format: functional, organism-based; conditions: time 3.0 day
[6] = system: Mus musculus; assay: Neuroprotective activity in Wild type C57B/6 mouse model of middle cerebral artery occlusion assessed as reduction in tissue atrophy at […] administered for 3 days measured after 35 days by CV staining based assay; format: functional, organism-based; conditions: time 3.0 day
[7] = Effect on locomotor activity in C57B/6 mouse model of middle cerebral artery occlusion at 1.5 to 3 mg/kg/day measured over 4 weeks after stroke by open field test; format: toxicity, organism-based; conditions: in vivo, 672 h, dose 1.5-3 mg/kg/day
Method in brief: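 C57B/6 mice underwent MCAO and received a subcutaneous Alzet minipump (vehicle 1× PBS) at reperfusion, delivering compound for 3 days. Open-field test: 10 min exploration of a 16″ acrylic box at several time points; total beam breaks recorded. Mean ± S.D.; n = 8–15/group, both sexes.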

[8] = system: Mus musculus; assay: Improvement in learning and memory in C57B/6 mouse model of middle cerebral artery occlusion at 3 mg/kg measured after 4 weeks post stroke by NORT; format: functional, organism-based
Method in brief: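 Middle-aged C57B/6 mice (both sexes) underwent MCAO and received a 3-day subcutaneous minipump infusion from reperfusion (vehicle PBS). NORT was run 4 weeks post-stroke: 1 h acclimatisation, 10 min habituation, 10 min trial with two identical objects, then a test 24 h later with one novel object. Discrimination index = (TN − TF)/(TN + TF). One-way ANOVA with Tukey; n = 5–11/group.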

[9] = system: MDM; assay: Inhibition of ATP-induced calcium influx in human monocytes derived macrophages preincubated for 15 mins followed by ATP addition and measured upto 4 mins by laser scanning confocal microscopic analysis; format: functional, cell-based; conditions: dose 0.6-3 µM, time <= 19.0 min, DDE = dose-dependent effect
Method in brief: (§3)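 Monocytes matured into macrophages with GM-CSF (5 ng/mL) for 5–7 days, then seeded 10^4 cells/dish for ≥24 h. Calbryte 590 AM loaded for 60 min in HBSS/HEPES. Cells pretreated 15 min with 0–3 μM compound, then 50 μM ATP added; confocal images taken every 6 s for up to 4 min. Read-out is peak cytosolic Ca2+ amplitude (F/F0). Mean ± SEM; ANOVA with Tukey.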

[10] = system: MDM; assay: Inhibition of ATP-induced calcium influx in human monocytes derived macrophages assessed as decrease in calcium altitude at 0.6 uM preincubated for 15 mins followed by ATP addition and measured upto 4 mins by laser scanning confocal microscopic analysis; format: functional, cell-based; conditions: time <= 19.0 min; method in brief: as §3
[11] = molecular target: T2, P2X purinoceptor 1 (Homo sapiens) (UniProt P51575); assay: Antagonist activity at human P2X1R transfected in CHO-K1 cells at 30 uM preincubated for 30 mins followed by alpha,beta-meATP addition by […] based assay relative to control; format: cell-based; parameters: scale not given: the % may be the effect or the level left
T2 sequence (whole entry): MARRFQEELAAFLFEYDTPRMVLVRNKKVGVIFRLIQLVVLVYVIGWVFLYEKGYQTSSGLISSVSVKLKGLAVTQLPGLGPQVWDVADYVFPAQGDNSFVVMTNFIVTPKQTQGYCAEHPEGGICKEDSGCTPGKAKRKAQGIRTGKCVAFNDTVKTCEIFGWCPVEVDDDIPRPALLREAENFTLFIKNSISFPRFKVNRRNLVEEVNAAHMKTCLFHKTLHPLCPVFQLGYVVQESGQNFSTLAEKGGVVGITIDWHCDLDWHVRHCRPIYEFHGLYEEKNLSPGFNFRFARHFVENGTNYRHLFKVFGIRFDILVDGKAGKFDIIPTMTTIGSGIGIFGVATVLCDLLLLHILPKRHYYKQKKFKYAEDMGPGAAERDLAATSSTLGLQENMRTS

[12] = molecular target: P2X2/P2X3 heterotrimeric receptor (Homo sapiens) (UniProt Q9UBL9+P56373); assay: Antagonist activity at human P2X2/3R transfected in CHO-K1 cells at 30 uM preincubated for 30 mins followed by alpha,beta-meATP addition by fluorescence based assay relative to control; format: cell-based; parameters: scale not given: the % may be the effect or the level left
[13] = molecular target: T3, P2X purinoceptor 3 (Homo sapiens) (UniProt P56373); assay: Antagonist activity at human P2X3R transfected in CHO-K1 cells at 30 uM preincubated for 30 mins followed by alpha,beta-meATP addition by fluorescence based assay relative to control; format: cell-based; parameters: scale not given: the % may be the effect or the level left
T3 sequence (whole entry): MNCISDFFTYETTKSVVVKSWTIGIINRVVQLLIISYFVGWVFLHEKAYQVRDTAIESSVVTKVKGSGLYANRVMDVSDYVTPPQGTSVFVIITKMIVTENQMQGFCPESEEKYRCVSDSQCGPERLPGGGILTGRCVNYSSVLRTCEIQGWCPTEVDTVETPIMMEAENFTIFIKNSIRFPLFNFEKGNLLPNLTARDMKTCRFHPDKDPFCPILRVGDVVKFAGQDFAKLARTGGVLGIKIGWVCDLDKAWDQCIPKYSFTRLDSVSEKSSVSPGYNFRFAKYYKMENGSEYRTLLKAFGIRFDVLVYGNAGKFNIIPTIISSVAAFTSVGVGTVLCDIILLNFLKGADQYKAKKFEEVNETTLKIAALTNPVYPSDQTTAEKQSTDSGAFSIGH

[14] = molecular target: T4, P2X purinoceptor 4 (Homo sapiens, UniProt Q99571); assay: Antagonist activity at human P2X4R transfected in HEK293 cells preincubated for 30 mins followed by CTP addition by fluorescence based assay; format: cell-based
T4 sequence (Q99571 whole entry): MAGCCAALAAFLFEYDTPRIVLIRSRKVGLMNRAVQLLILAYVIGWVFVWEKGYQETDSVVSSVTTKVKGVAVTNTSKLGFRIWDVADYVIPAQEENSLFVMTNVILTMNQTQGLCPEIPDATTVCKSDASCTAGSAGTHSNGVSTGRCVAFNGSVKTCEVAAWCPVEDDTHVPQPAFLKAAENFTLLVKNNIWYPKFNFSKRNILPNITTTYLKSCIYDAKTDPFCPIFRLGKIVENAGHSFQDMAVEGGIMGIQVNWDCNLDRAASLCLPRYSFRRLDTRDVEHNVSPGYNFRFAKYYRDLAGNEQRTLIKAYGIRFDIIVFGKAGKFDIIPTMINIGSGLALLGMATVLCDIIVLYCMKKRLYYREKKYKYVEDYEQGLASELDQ

[15] = molecular target: T5, P2X purinoceptor 4 (Homo sapiens) (UniProt Q99571); assay: Antagonist activity at human P2X4R transfected in HEK293 cells at 30 uM preincubated for 30 mins followed by CTP addition by fluorescence based assay relative to control; format: cell-based; parameters: scale not given: the % may be the effect or the level left
T5 sequence (whole entry): T4 sequence (Q99571 whole entry)

[16] = molecular target: T6, P2X purinoceptor 4 (Rattus norvegicus, UniProt P51577); assay: Antagonist activity at rat P2X4R expressed in HEK293 cells preincubated for 2 mins followed by ATP addition and measured after 4 mins; format: cell-based
T6 sequence (P51577 whole entry): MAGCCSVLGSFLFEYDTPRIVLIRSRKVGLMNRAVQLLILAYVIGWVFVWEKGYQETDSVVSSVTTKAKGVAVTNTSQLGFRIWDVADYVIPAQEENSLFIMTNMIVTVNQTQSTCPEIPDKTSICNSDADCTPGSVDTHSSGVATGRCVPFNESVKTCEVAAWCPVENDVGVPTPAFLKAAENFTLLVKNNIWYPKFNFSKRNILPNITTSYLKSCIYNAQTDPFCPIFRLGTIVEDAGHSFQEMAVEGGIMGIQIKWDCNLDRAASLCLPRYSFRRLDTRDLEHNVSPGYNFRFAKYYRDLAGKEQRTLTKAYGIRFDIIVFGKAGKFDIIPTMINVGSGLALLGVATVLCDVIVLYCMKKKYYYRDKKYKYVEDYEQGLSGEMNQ

[17] = system: Mus musculus; assay: Neuroprotective activity in Wild type C57B/6 mouse model of middle cerebral artery occlusion assessed as reduction in hemispheric infract size at 5 mg/kg/day administered for 3 days; format: functional, organism-based; conditions: time 3.0 day; method in brief: as §2

Chain of D(3) dopamine receptor (P35462 whole entry): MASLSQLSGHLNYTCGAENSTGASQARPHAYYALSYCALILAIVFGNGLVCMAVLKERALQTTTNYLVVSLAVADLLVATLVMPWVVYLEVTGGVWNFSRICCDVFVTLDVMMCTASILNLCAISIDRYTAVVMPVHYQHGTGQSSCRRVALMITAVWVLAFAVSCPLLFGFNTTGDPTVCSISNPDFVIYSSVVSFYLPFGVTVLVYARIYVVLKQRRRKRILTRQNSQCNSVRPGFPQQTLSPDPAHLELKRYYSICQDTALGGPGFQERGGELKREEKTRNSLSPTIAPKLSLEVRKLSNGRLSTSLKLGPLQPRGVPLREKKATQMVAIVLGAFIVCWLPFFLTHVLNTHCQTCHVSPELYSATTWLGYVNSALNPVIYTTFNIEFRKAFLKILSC

SMILES	Activity [11] [%]	Activity [12] [%]	Activity [13] [%]	Activity [15] [%]	also measured
CCN(CC)CC.O=C1CC(=O)N(c2ccnc(-c3noc(=S)[nH]3)c2)c2ccc3ccccc3c2N1	–	–	–	–	Ki [1]: 0.00077 µM; Ki [2]: 0.006 µM; Activity [3]: Active; Activity [4]: Active; Activity [5]: Active; Activity [6]: Active; Activity [7]: Non-Toxic; Activity [8]: Active; inhibition [9]: Dde; inhibition [10]: Active
Cc1ccc2c(Br)cc3c(c2c1)NC(=O)CC(=O)N3c1cccc(-c2noc(=S)[nH]2)c1	-2	-5	17	–	IC50 [14]: 11.8 µM
NCc1ccc2ccc3c(c2c1)NC(=O)CC(=O)N3c1cccc(-c2noc(=S)[nH]2)c1	8	0	9	9	–
[N-]=[N+]=NCc1ccc2c3c(ccc2c1)N(c1cccc(-c2noc(=S)[nH]2)c1)C(=O)CC(=O)N3	-5	2	0	–	IC50 [14]: 21.3 µM
O=C1CC(=O)N(c2cncc(-c3noc(=S)[nH]3)c2)c2ccc3ccccc3c2N1	15	25	6	–	–
O=C1CC(=O)N(c2cccc(-c3noc(=S)[nH]3)n2)c2ccc3ccccc3c2N1	31	15	17	–	–
O=C1CC(=O)N(c2cccc(-c3noc(=S)[nH]3)c2)c2cc(C#Cc3cccnc3)c3ccccc3c2N1	9	13	9	34	–
CCc1cc2c(c3ccccc13)NC(=O)CC(=O)N2c1cccc(-c2noc(=S)[nH]2)c1	6	10	6	–	–
[N-]=[N+]=NCc1ccc2ccc3c(c2c1)NC(=O)CC(=O)N3c1cccc(-c2noc(=S)[nH]2)c1	8	4	13	6	–
O=C1CC(=O)N(c2cccc(-c3noc(=S)[nH]3)c2)c2cc(C#Cc3ccccc3)c3ccccc3c2N1	14	5	7	-4	–
Cc1cc(-c2noc(=S)[nH]2)cc(N2C(=O)CC(=O)Nc3c2ccc2ccccc32)c1	16	5	12	–	–
O=C1CN=C(c2cccc(Br)c2)c2oc3ccccc3c2N1	–	–	–	–	IC50 [16]: 0.75 µM
O=C1CC(=O)N(c2cc(-c3noc(=S)[nH]3)ccn2)c2ccc3ccccc3c2N1	18	-6	18	–	–
Cc1ccc2c3c(ccc2c1)N(c1cccc(-c2noc(=S)[nH]2)c1)C(=O)CC(=O)N3	–	–	–	–	Activity [17]: Active
CC(=O)NCc1ccc2ccc3c(c2c1)NC(=O)CC(=O)N3c1cccc(-c2noc(=S)[nH]2)c1	26	-5	9	16	–
CCCCC#Cc1cc2c(c3ccccc13)NC(=O)CC(=O)N2c1cccc(-c2noc(=S)[nH]2)c1	16	1	18	15	–
[N-]=[N+]=NCc1ccc2c(Br)cc3c(c2c1)NC(=O)CC(=O)N3c1cccc(-c2noc(=S)[nH]2)c1	-13	-4	15	8	–
O=C1CC(=O)N(c2cccc(-c3noc(=S)[nH]3)c2)c2cc(-c3ccccc3)c3ccccc3c2N1	14	10	11	–	IC50 [14]: 20.7 µM
